In ChEMBL document CHEMBL2010661, “Optimization of 2,4-diarylanilines as non-nucleoside HIV-1 reverse transcriptase inhibitors” (Bioorg Med Chem Lett, 2012):
Values after ≈ are worked out from the molar mass of the structure shown.

Legend:
[1] = tested on: Human immunodeficiency virus 1; assay: Antiviral activity against Human immunodeficiency virus 1 NL4-3 infected in human TZM-bl cells assessed as inhibition of viral replication; assay type: functional, organism-based; conditions: Human immunodeficiency virus 1, NL4-3, TZM-bl
[2] = Cytotoxicity against human TZM-bl cells; assay type: cell-based
[3] = Selectivity index, ratio of CC50 for human TZM-bl cells to EC50 for Human immunodeficiency virus 1 NL4-3; assay type: toxicity, cell-based; conditions: read-out: Ratio CC50/EC50
[4] = Aqueous solubility of the compound at pH 7.4 by HPLC/UV analysis; assay type: physicochemical; conditions: buffer
[5] = Aqueous solubility of the compound at pH 2 by HPLC/UV analysis; assay type: physicochemical; conditions: buffer
[6] = tested on: Human immunodeficiency virus 1; assay: Antiviral activity against multi-reverse transcriptase-resistant Human immunodeficiency virus 1; assay type: functional, organism-based
[7] = tested on: Human immunodeficiency virus 1; assay: Antiviral activity against Human immunodeficiency virus 1 harboring reverse transcriptase K101E mutant; assay type: functional, organism-based
In short: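 EC50 against the resistant strain (RTMDR1, K101E or E138K), from experiments run at least in triplicate and reported as mean ± SD.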

[8] = tested on: Human immunodeficiency virus 1; assay: Antiviral activity against Human immunodeficiency virus 1 harboring reverse transcriptase E138K mutant; assay type: functional, organism-based
Liver microsomes [9] = assay: Half life in human liver microsomes at 1 uM; assay type: ADME, Microsome
In short: (§1)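 1 μM compound (diluted from DMSO stock via ACN) at 37 °C in 0.1 M potassium phosphate pH 7.4 with 0.1 mg/mL human liver microsomes and 5 mM MgCl2. NADPH (1.0 mM final) started the reaction.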

Liver microsomes [10] = assay: Clearance in human liver microsomes at 1 uM; assay type: ADME, Microsome; in short: as §1
Liver microsomes [11] = assay: Half life in rat liver microsomes at 1 uM; assay type: ADME, Microsome
In short: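 Rat liver microsome incubation of 1 μM compound at 37 °C in 0.1 M potassium phosphate pH 7.4 with 5 mM MgCl2. NADPH (1.0 mM final) started the reaction, with ice-cold ACN quench at 0–60 min, in duplicate. […] Means of at least two experiments.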

SMILES | EC50 [1] | CC50 [2] | selectivity ratio [3] | solubility [4] | solubility [5] | EC50 [6] | EC50 [7] | EC50 [8] | t1/2 (Liver microsomes [9]) | CLH (Liver microsomes [10]) | t1/2 (Liver microsomes [11])
Cc1cc(/C=C/C#N)cc(C)c1Oc1cc(Nc2ccc(C#N)cc2)c(N)cc1C(N)=O | 0.87 nM | > 23600 nM | > 27100 | 0.63 µg/mL (≈ 1.49 µM) | 2.1 µg/mL (≈ 4.96 µM) | 0.31 nM | 8.8 nM | 9 nM | 0.583 h | 200 µL/min/mg | 2.03 h
Cc1cc(/C=C/C#N)cc(C)c1Nc1ccnc(Nc2ccc(C#N)cc2)n1 [RILPIVIRINE] | – | 19400 nM | – | – | – | – | – | – | 0.567 h | 200 µL/min/mg | 2 h
COC(=O)c1cc(N)c(Nc2ccc(C#N)cc2)cc1Oc1c(C)cc(/C=C/C#N)cc1C | 2.74 nM | > 22800 nM | > 8460 | 1.3 µg/mL (≈ 2.96 µM) | 1.75 µg/mL (≈ 3.99 µM) | – | – | – | – | – | –
CNC(=O)c1cc(N)c(Nc2ccc(C#N)cc2)cc1Oc1c(C)cc(/C=C/C#N)cc1C | 5.72 nM | > 9200 nM | > 1610 | 1.32 µg/mL (≈ 3.02 µM) | 8.63 µg/mL (≈ 19.7 µM) | – | – | – | – | – | –
Cc1cc(/C=C/C#N)cc(C)c1Oc1cc(Nc2ccc(C#N)cc2)c(N)cc1CO | 0.53 nM | 16300 nM | 30800 | 3.23 µg/mL (≈ 7.87 µM) | 21 µg/mL (≈ 51.2 µM) | 0.36 nM | 3.4 nM | 3.9 nM | 0.5 h | 230 µL/min/mg | 1.4 h
Cc1cc(/C=C/C#N)cc(C)c1Oc1cc(Nc2ccc(C#N)cc2)c(N)cc1C(=O)O | 230 nM | 14900 nM | 65 | 117 µg/mL (≈ 276 µM) | 4.4 µg/mL (≈ 10.4 µM) | – | – | – | – | – | –
Cc1cc(/C=C/C#N)cc(C)c1Oc1cc(Nc2ccc(C#N)cc2)c(N)cc1[N+](=O)[O-] | – | – | – | – | – | – | – | 11.3 nM | 0.783 h | 150 µL/min/mg | 2.32 h
